Where two headings read alike, the source gives them in different places.

One data set has as its system BCRP. The note with it: cited from earlier work.
Data set [1] can be described thus: Stability testing in mouse plasma in vitro. It is filed as in vitro ADME. The note with it: 37°C, 30 min, SPE/HPLC. The essentials:
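Citrated mouse plasma (0.5 mL) mixed with 20 µL formulated radiotracer (about 40 MBq). Held 30 min at 37°C in a shaking water bath. Then C18 solid-phase extraction: acidified load, H2O wash, MeOH elution. Fractions analysed by radio-HPLC, reversed-phase column, CH3CN/MeOH/NH4OAc pH 5.0, UV 227 nm, to find the polar labelled species.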

A short description of data set [2]: Stability testing in formulation solution for i.v. injection. The data set is classed as physicochemical. Particulars: at least 2 h at room temperature; 0.9% aq. saline/ethanol/polyethylene glycol 300; HPLC system A.
Data set [3] is described as follows: Small-animal PET imaging of [11C]-1 in wild-type and transporter knockout mice. It is filed as in vivo. The note with it: for Brain AUC / Brain-blood ratio, 25 min / Brain concentration, 25 min: total radioactivity, mean±SD; for Brain AUC: 0-60 min; for Brain AUC / Brain concentration, 25 min: n=3; for AUC of brain TACs, fold higher compared to wild-type animals: p=0.0495. The method in brief:
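Female mice, 25-30 g, three per genotype. Isoflurane 2.5% to induce, 1.5-2% by mask to maintain, warmed to about 38°C. About 0.1 mL radiotracer (28±16 MBq) into the lateral tail vein. Whole-brain PET TACs as %ID/g; AUC from zero to the last time point. Brain %ID/g at 25 min divided by whole-blood %ID/g from a separate group (one mouse per genotype) gives brain-blood ratio. Mean±SD; Mann-Whitney U versus wild-type.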

The format of data set [4] is in vivo, mice. The note with it: for total plasma radioactivity recovered in SPE fraction 3 (MeOH) / percentage of unchanged [11C]-1 in mouse plasma / Blood concentration, 25 min: n=1; for percentage of unchanged [11C]-1 in mouse plasma: 25 min after tracer injection; for percentage of total brain radioactivity in the form of unchanged [11C]-1: brain tissue extract, HPLC system A; for Blood concentration, 25 min: total radioactivity; for mean brain-to-plasma ratio of unchanged [11C]-1, fold higher compared to wild-type animals: 25 min, p=0.0495; for Kp at 25 min: mouse, brain and plasma, intravenous, Brain-plasma ratio of unchanged [11C]-1, 25 min, mean±SD. The method in brief: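 Female mice, 25-30 g, one per genotype, given radiotracer i.v. At 25 min: cardiac blood into heparin, spun 3,000×g, 5 min, 21°C, for plasma. Blood and plasma weighed, gamma-counted (cross-calibrated with PET), decay-corrected, %ID/g. Plasma spiked with unlabelled carrier, acidified, run through tC18 SPE (H2O wash, MeOH elution). H2O and MeOH fractions went to reversed-phase HPLC (pH 5.0, 35°C) and Aminex HPLC, UV 227 nm. Brain homogenised in saline, CH3CN-extracted, supernatant HPLC.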

The conditions of data set [5]: rats; time course of a 1 h PET scan; cited from earlier work.
Setting [6] is: Bcrp1(−/−) mice, 25 min after injection.
[7] abbreviates: Mdr1a/b(−/−) mice, 25 min after injection.
Setting [8] is: wild-type mice, 25 min after injection.

With `COC(=O)c1ccc(C(=O)Nc2ccc(CCN3CCc4cc(OC)c(OC)cc4C3)cc2)cc1NC(=O)c1ccc2ccccc2n1` [Compound 1, Methyl 4-((4-(2-(6,7-dimethoxy-1,2,3,4-tetrahydroisoquinolin-2-yl)ethyl)phenyl)amino-carbonyl)-2-(quinoline-2-carbonylamino)benzoate], the “selectivity for inhibition of BCRP over P-gp” value in the data set with BCRP (in vitro transport assays) is “approximately 500 fold”. In addition, in the data set with BCRP (read-out: half-maximum inhibitory concentration (IC50), BCRP-mediated transport of mitoxantrone, topotecan-resistant MCF-7 breast cancer cells), the IC50 is 60 nM.
As a reminder, the Kp is tissue or fluid exposure divided by exposure in the circulation. As to `COc1cc2c(cc1OC)CN(CCc1ccc(NC(=O)c3ccc(C(=O)O[11CH3])c(NC(=O)c4ccc5ccccc5n4)c3)cc1)CC2` [[^11C]-1, [^11C]Methyl 4-((4-(2-(6,7-dimethoxy-1,2,3,4-tetrahydroisoquinolin-2-yl)ethyl)phenyl)amino-carbonyl)-2-(quinoline-2-carbonylamino)benzoate], in data set [1], the “total radioactivity degraded to an unidentified polar radiolabelled species” value was above 98%. The “stability in formulation solution for i.v. injection” value in data set [2] is reported as 100%. For the same molecule, the “Brain AUC” value is 3.1±0.2 h·%ID/g in data set [3] (Bcrp1(−/−) mice), 3.6±0.6^† h·%ID/g in data set [3] (Mdr1a/b(−/−) mice), 5.1±0.9^† h·%ID/g in data set [3] (Mdr1a/b(−/−)Bcrp1(−/−) mice) and 2.8±0.2 h·%ID/g in data set [3] (wild-type mice). Also, the “Brain-blood ratio, 25 min” value was found to be 1.6±0.1 in data set [3] (Bcrp1(−/−) mice), 1.7±0.3 in data set [3] (Mdr1a/b(−/−) mice), 3.2±0.6 in data set [3] (Mdr1a/b(−/−)Bcrp1(−/−) mice) and 1.5±0.1 in data set [3] (wild-type mice). Besides, the “Brain concentration, 25 min” value in data set [3] (Bcrp1(−/−) mice) is given as 3.5±0.2 %ID/g; in data set [3] (Mdr1a/b(−/−) mice) it was 4.2±0.8 %ID/g; in data set [3] (Mdr1a/b(−/−)Bcrp1(−/−) mice), 5.8±1.2 %ID/g; in data set [3] (wild-type mice), 3.2±0.2 %ID/g. Also, the “AUC of brain TACs, fold higher compared to wild-type animals” value in data set [3] (Mdr1a/b(−/−) mice) is 1.3 fold; in data set [3] (triple knockout (Mdr1a/b(−/−)Bcrp1(−/−)) mice), 1.8 fold. The “total plasma radioactivity recovered in SPE fraction 3 (MeOH)” value is 19% in data set [4] (setting [6]); 28% in data set [4] (setting [7]); 18% in data set [4] (Mdr1a/b(−/−)Bcrp1(−/−) mice, 25 min after injection); 25% in data set [4] (setting [8]). Also, the “percentage of unchanged [11C]-1 in mouse plasma” value in data set [4] (Bcrp1(−/−) mice) is 14%; in data set [4] (Mdr1a/b(−/−) mice), 17%; in data set [4] (Mdr1a/b(−/−)Bcrp1(−/−) mice) it was 11%; in data set [4] (wild-type mice), 13%. For the same molecule, the entries for the “percentage of total brain radioactivity in the form of unchanged [11C]-1” value in data set [4] (setting [6]), in data set [4] (setting [7]) and in data set [4] (setting [8]) were 25%, 62% and 12%, respectively. Besides, the “Blood concentration, 25 min” value is on record as 2.3 %ID/g in data set [4] (Bcrp1(−/−) mice), 2.5 %ID/g in data set [4] (Mdr1a/b(−/−) mice), 1.8 %ID/g in data set [4] (Mdr1a/b(−/−)Bcrp1(−/−) mice) and 2.1 %ID/g in data set [4] (wild-type mice). Besides, the “mean brain-to-plasma ratio of unchanged [11C]-1, fold higher compared to wild-type animals” value amounted to 4.8 fold in data set [4] (Mdr1a/b(−/−) mice) and 10.3 fold in data set [4] (Mdr1a/b(−/−)Bcrp1(−/−) mice). For the same molecule, in data set [4] (mouse plasma extracts, 25 min after injection, range over the 4 mouse types), the “total plasma radioactivity in the form of unchanged parent” value was 11-17%. For the same molecule, the Kp at 25 min is 2.1 ± 0.1 in data set [4] (Bcrp1(−/−) mice), 8.6 ± 1.6 in data set [4] (Mdr1a/b(−/−) mice), 18.3 ± 3.7 in data set [4] (Mdr1a/b(−/−)Bcrp1(−/−) mice) and 1.8 ± 0.1 in data set [4] (wild-type mice).
`COc1cc2c(cc1OC)CN(CCc1ccc(NC(=O)c3cc(OC)c(OC)cc3NC(=O)c3cnc4ccccc4c3)cc1)CC2` [tariquidar]: the metabolism in vivo result in data set [5] is recorded as “hardly metabolized”.

Values taken from article PMC3690702 (Nuclear medicine and biology, 2010).
